The source made the active and inactive calls.
Columns and labels:
[1] = test system: KM12; test: Cytotoxicity against human KM12 cells assessed as cell growth at 1 x 10^-5 M; type: functional, cell-based
In short: (§1)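 Run by the NCI Developmental Therapeutics Program (DTP) as its one-dose screen across the 60 human tumour cell line panel.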

[2] = test system: OVCAR-4; test: Cytotoxicity against human OVCAR4 cells assessed as cell growth at 1 x 10^-5 M; type: functional, cell-based; in short: as §1
[3] = test system: NCI-H226; test: Cytotoxicity against human NCI-H226 cells assessed as cell growth at 1 x 10^-5 M; type: functional, cell-based; in short: as §1
[4] = test system: SK-MEL-28; test: Cytotoxicity against human SK-MEL-28 cells assessed as cell growth at 1 x 10^-5 M; type: functional, cell-based; in short: as §1
[5] = test system: OVCAR-3; test: Cytotoxicity against human OVCAR3 cells assessed as cell growth at 1 x 10^-5 M; type: functional, cell-based; in short: as §1
[6] = test system: M14; test: Cytotoxicity against human M14 cells assessed as cell growth at 1 x 10^-5 M; type: functional, cell-based; in short: as §1
[7] = test system: SR; test: Cytotoxicity against human SR cells assessed as cell growth at 1 x 10^-5 M; type: functional, cell-based; in short: as §1
[8] = test system: DU-145; test: Cytotoxicity against human DU145 cells assessed as cell growth at 1 x 10^-5 M; type: functional, cell-based; in short: as §1
[9] = test system: SNB-19; test: Cytotoxicity against human SNB19 cells assessed as cell growth at 1 x 10^-5 M; type: functional, cell-based; in short: as §1
[10] = test system: SW-620; test: Cytotoxicity against human SW620 cells assessed as cell growth at 1 x 10^-5 M; type: functional, cell-based
In short: (§2)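 Tested by the NCI Developmental Therapeutics Program in its one-dose screen across the 60 human tumour cell line panel.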

[11] = test system: OVCAR-5; test: Cytotoxicity against human OVCAR5 cells assessed as cell growth at 1 x 10^-5 M; type: functional, cell-based; in short: as §1
[12] = test system: SF-295; test: Cytotoxicity against human SF295 cells assessed as cell growth at 1 x 10^-5 M; type: functional, cell-based; in short: as §1
[13] = test system: Escherichia coli; test: Effect on Copper-mediated Escherichia coli pUC19 DNA cleavage at 100 uM by gel-electrophoresis analysis
[14] = test system: SNB-75; test: Cytotoxicity against human SNB75 cells assessed as cell growth at 1 x 10^-5 M; type: functional, cell-based; in short: as §1
[15] = test system: LOX IMVI; test: Cytotoxicity against human LOXIMVI cells assessed as cell growth at 1 x 10^-5 M; type: functional, cell-based; in short: as §1
[16] = test system: HOP-92; test: Cytotoxicity against human HOP92 cells assessed as cell growth at 1 x 10^-5 M; type: functional, cell-based; in short: as §1
[17] = test system: HOP-62; test: Cytotoxicity against human HOP62 cells assessed as cell growth at 1 x 10^-5 M; type: functional, cell-based; in short: as §1
[18] = test system: SK-OV-3; test: Cytotoxicity against human SKOV3 cells assessed as cell growth at 1 x 10^-5 M; type: functional, cell-based; in short: as §1
[19] = test system: NCI-H460; test: Cytotoxicity against human NCI-H460 cells assessed as cell growth at 1 x 10^-5 M; type: functional, cell-based; in short: as §1
[20] = test system: NCI/ADR-RES; test: Cytotoxicity against human NCI-ADR-RES cells assessed as cell growth at 1 x 10^-5 M; type: functional, cell-based; in short: as §1
[21] = test system: T47D; test: Cytotoxicity against human T47D cells assessed as cell growth at 1 x 10^-5 M; type: functional, cell-based; in short: as §2
[22] = test system: SK-MEL-2; test: Cytotoxicity against human SK-MEL-2 cells assessed as cell growth at 1 x 10^-5 M; type: functional, cell-based; in short: as §1
[23] = test system: SN12C; test: Cytotoxicity against human SN12C cells assessed as cell growth at 1 x 10^-5 M; type: functional, cell-based; in short: as §1
[24] = test system: ACHN; test: Cytotoxicity against human ACHN cells assessed as cell growth at 1 x 10^-5 M; type: functional, cell-based; in short: as §1
[25] = test system: CAKI-1; test: Cytotoxicity against human Caki1 cells assessed as cell growth at 1 x 10^-5 M; type: functional, cell-based; in short: as §1
[26] = test system: U-251; test: Cytotoxicity against human U251 cells assessed as cell growth at 1 x 10^-5 M; type: functional, cell-based; in short: as §2
[27] = test system: UO-31; test: Cytotoxicity against human UO31 cells assessed as cell growth at 1 x 10^-5 M; type: functional, cell-based; in short: as §2
[28] = test system: SF-268; test: Cytotoxicity against human SF268 cells assessed as cell growth at 1 x 10^-5 M; type: functional, cell-based; in short: as §1
[29] = test system: NCI-H23; test: Cytotoxicity against human NCI-H23 cells assessed as cell growth at 1 x 10^-5 M; type: functional, cell-based; in short: as §1
[30] = test system: Hs-578T; test: Cytotoxicity against human Hs578T cells assessed as cell growth at 1 x 10^-5 M; type: functional, cell-based; in short: as §1
[31] = test system: A549; test: Cytotoxicity against human A549 cells assessed as cell growth at 1 x 10^-5 M; type: functional, cell-based; in short: as §1
[32] = test system: MDA-MB-468; test: Cytotoxicity against human MDA-MB-468 cells assessed as cell growth at 1 x 10^-5 M; type: functional, cell-based; in short: as §1
[33] = test system: RXF 393; test: Cytotoxicity against human RXF393 cells assessed as cell growth at 1 x 10^-5 M; type: functional, cell-based; in short: as §1
[34] = test system: HT-29; test: Cytotoxicity against human HT-29 cells assessed as cell growth at 1 x 10^-5 M; type: functional, cell-based; in short: as §1
[35] = test system: UACC-257; test: Cytotoxicity against human UACC257 cells assessed as cell growth at 1 x 10^-5 M; type: functional, cell-based; in short: as §2
[36] = test system: BT-549; test: Cytotoxicity against human BT549 cells assessed as cell growth at 1 x 10^-5 M; type: functional, cell-based; in short: as §1
[37] = test system: HL-60(TB); test: Cytotoxicity against human HL-60(TB) cells assessed as cell growth at 1 x 10^-5 M; type: functional, cell-based
In short: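 Run by the NCI Developmental Therapeutics Program (DTP) within its 60 human tumour cell line one-dose screen.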

[38] = test system: 786-0; test: Cytotoxicity against human 786-0 cells assessed as cell growth at 1 x 10^-5 M; type: functional, cell-based; in short: as §1
[39] = test system: MCF7; test: Cytotoxicity against human MCF7 cells assessed as cell growth at 1 x 10^-5 M; type: functional, cell-based; in short: as §1
[40] = test system: A498; test: Cytotoxicity against human A498 cells assessed as cell growth at 1 x 10^-5 M; type: functional, cell-based; in short: as §1
[41] = test system: MOLT-4; test: Cytotoxicity against human MOLT4 cells assessed as cell growth at 1 x 10^-5 M; type: functional, cell-based; in short: as §1
[42] = test system: NCI-H322M; test: Cytotoxicity against human NCI-H322M cells assessed as cell growth at 1 x 10^-5 M; type: functional, cell-based; in short: as §1
[43] = test system: COLO 205; test: Cytotoxicity against human COLO205 cells assessed as cell growth at 1 x 10^-5 M; type: functional, cell-based; in short: as §1
[44] = test system: SK-MEL-5; test: Cytotoxicity against human SK-MEL-5 cells assessed as cell growth at 1 x 10^-5 M; type: functional, cell-based; in short: as §1
[45] = test system: Malme-3M; test: Cytotoxicity against human MALME-3M cells assessed as cell growth at 1 x 10^-5 M; type: functional, cell-based; in short: as §1
[46] = test system: SF-539; test: Cytotoxicity against human SF539 cells assessed as cell growth at 1 x 10^-5 M; type: functional, cell-based; in short: as §1
[47] = test system: IGROV-1; test: Cytotoxicity against human IGROV1 cells assessed as cell growth at 1 x 10^-5 M; type: functional, cell-based; in short: as §1
[48] = test system: K562; test: Cytotoxicity against human K562 cells assessed as cell growth at 1 x 10^-5 M; type: functional, cell-based; in short: as §1
[49] = test system: Escherichia coli; test: Effect on Copper-mediated Escherichia coli pBR322 DNA cleavage at 100 uM by gel-electrophoresis analysis
[50] = test system: TK-10; test: Cytotoxicity against human TK10 cells assessed as cell growth at 1 x 10^-5 M; type: functional, cell-based; in short: as §2
[51] = test system: UACC-62; test: Cytotoxicity against human UACC62 cells assessed as cell growth at 1 x 10^-5 M; type: functional, cell-based; in short: as §2
[52] = test system: CCRF-CEM; test: Cytotoxicity against human CCRF-CEM cells assessed as cell growth at 1 x 10^-5 M; type: functional, cell-based; in short: as §1
[53] = test system: Escherichia coli; test: Effect on photodynamic inactivation in Escherichia coli pUC19 DNA assessed as photo-mediated DNA cleavage at 10 to 100 uM by ethidium bromide gel-electrophoresis analysis
[54] = test system: MDA-MB-435; test: Cytotoxicity against human MDA-MB-435 cells assessed as cell growth at 1 x 10^-5 M; type: functional, cell-based; in short: as §1
[55] = test system: OVCAR-8; test: Cytotoxicity against human OVCAR8 cells assessed as cell growth at 1 x 10^-5 M; type: functional, cell-based; in short: as §1
[56] = test system: NCI-H522; test: Cytotoxicity against human NCI-H522 cells assessed as cell growth at 1 x 10^-5 M; type: functional, cell-based; in short: as §1
[57] = test system: HCT-15; test: Cytotoxicity against human HCT15 cells assessed as cell growth at 1 x 10^-5 M; type: functional, cell-based; in short: as §1
[58] = test system: MDA-MB-231; test: Cytotoxicity against human MDA-MB-231 cells assessed as cell growth at 1 x 10^-5 M; type: functional, cell-based; in short: as §1
[59] = test system: HCC 2998; test: Cytotoxicity against human HCC2998 cells assessed as cell growth at 1 x 10^-5 M; type: functional, cell-based; in short: as §1
[60] = test system: PC-3; test: Cytotoxicity against human PC3 cells assessed as cell growth at 1 x 10^-5 M; type: functional, cell-based; in short: as §1
[61] = test system: HCT-116; test: Cytotoxicity against human HCT116 cells assessed as cell growth at 1 x 10^-5 M; type: functional, cell-based; in short: as §1

Cc1cc(O)c2c(c1)C1OC(=O)[C@H](Cc3ccc(NC(=O)COc4ccccc4)cc3)N1C1=C2C(=O)c2cccc(O[C@H]3C[C@@H](O)[C@@H](O)[C@H](C)O3)c2C1=O (stereo partly specified)
inactive: growth inhibition (GI) [1] | growth inhibition (GI) [2] | growth inhibition (GI) [3] | growth inhibition (GI) [4] | growth inhibition (GI) [5] | growth inhibition (GI) [6] | growth inhibition (GI) [7] | growth inhibition (GI) [8] | growth inhibition (GI) [9] | growth inhibition (GI) [10] | growth inhibition (GI) [11] | growth inhibition (GI) [12] | Activity [13] | growth inhibition (GI) [14] | growth inhibition (GI) [15] | growth inhibition (GI) [16] | growth inhibition (GI) [17] | growth inhibition (GI) [18] | growth inhibition (GI) [19] | growth inhibition (GI) [20] | growth inhibition (GI) [21] | growth inhibition (GI) [22] | growth inhibition (GI) [23] | growth inhibition (GI) [24] | growth inhibition (GI) [25] | growth inhibition (GI) [26] | growth inhibition (GI) [27] | growth inhibition (GI) [28] | growth inhibition (GI) [29] | growth inhibition (GI) [30] | growth inhibition (GI) [31] | growth inhibition (GI) [32] | growth inhibition (GI) [33] | growth inhibition (GI) [34] | growth inhibition (GI) [35] | growth inhibition (GI) [36] | growth inhibition (GI) [37] | growth inhibition (GI) [38] | growth inhibition (GI) [39] | growth inhibition (GI) [40] | growth inhibition (GI) [41] | growth inhibition (GI) [42] | growth inhibition (GI) [43] | growth inhibition (GI) [44] | growth inhibition (GI) [45] | growth inhibition (GI) [46] | growth inhibition (GI) [47] | growth inhibition (GI) [48] | Activity [49] | growth inhibition (GI) [50] | growth inhibition (GI) [51] | growth inhibition (GI) [52] | Activity [53] | growth inhibition (GI) [54] | growth inhibition (GI) [55] | growth inhibition (GI) [56] | growth inhibition (GI) [57] | growth inhibition (GI) [58] | growth inhibition (GI) [59] | growth inhibition (GI) [60] | growth inhibition (GI) [61]

— ChEMBL document CHEMBL3585335, “Isolation and Synthetic Diversification of Jadomycin 4-Amino-l-phenylalanine” (J Nat Prod, 2015)
